According to ChEMBL document CHEMBL4130516, “Immunomodulatory Polyketides from a Phoma-like Fungus Isolated from a Soft Coral” (J Nat Prod, 2017):
Activity calls are given as the source filed them. The calls are words filed in the database; no cut-off is given here.

How the values were obtained:
MCF7 = test: Cytotoxicity in human MCF7 cells assessed as reduction in cell viability at 30 uM incubated for CellTiter-Blue cell viability assay; format: functional, cell-based
How it was run: (§1)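 Cells were treated with compounds at 30 μM for 48 h at 37 °C in 5% CO2. Media were DMEM + 10% FBS for A549, HCT116 and MCF-7, and MEM for DAOY. Adriamycin was the positive control. Relative viability was read by CellTiter-Blue at 530/590 nm.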

A549 = test: Cytotoxicity in human A549 cells assessed as reduction in cell viability at 30 uM incubated for CellTiter-Blue cell viability assay; format: functional, cell-based; how it was run: as §1
Splenocyte [1] = test: Induction of apoptosis in Con A-stimulated C57BL/6 mouse splenocytes at 3 uM by flow cytometry; format: cell-based
How it was run: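 C57BL/6 mouse splenocytes (2 × 10^6 cells/mL) were incubated with compounds at 3 μM for 24 h, with Con A (5 μg/mL) as positive control. Cells were washed with PBS and immediately analysed for apoptosis by flow cytometry.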

Daoy = test: Cytotoxicity in human DaOY cells assessed as reduction in cell viability at 30 uM incubated for CellTiter-Blue cell viability assay; format: functional, cell-based; how it was run: as §1
HCT-116 = test: Cytotoxicity in human HCT116 cells assessed as reduction in cell viability at 30 uM incubated for CellTiter-Blue cell viability assay; format: functional, cell-based; how it was run: as §1
Splenocyte [2] = test: Immunomodulatory activity in C57BL/6 mouse splenocytes assessed as increase in CD3+T cell proliferation at 3 uM by PE-CD3 staining based flow cytometry; format: functional
Splenocyte [3] = test: Immunomodulatory activity in Con A-stimulated C57BL/6 mouse splenocytes assessed as increase in CD3+T cell proliferation at 3 uM by PE-CD3 staining based flow cytometry; format: functional
How it was run: (§2)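 C57BL/6 mouse splenocytes, Con A-stimulated (Con A 5 μg/mL as control), were incubated with compounds at 3 μM for 24 h. Cells were stained with PE-CD3, FITC-CD4 and PerCP/Cy5.5-CD8. Flow cytometry gave the percentage of CD3+, CD4+ and CD8+ T cells and the CD4+/CD8+ ratio. Values are means ± SD, n = 3.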

Splenocyte [4] = test: Immunomodulatory activity in Con A-stimulated C57BL/6 mouse splenocytes assessed as increase in ratio of CD4+/[…] cells at 3 uM by PE-CD3 staining based flow cytometry; format: functional, cell-based; how it was run: as §2

What does the source list for C[C@H]1CC[C@H]2[C@H](C1)[C@@H](O)[C@@H]1O/C(=C\C=O)[C@@]2(C)[C@]1(C)O?
Activity (MCF7): inactive; Activity (A549): inactive; Activity (Splenocyte [1]): Non-Toxic; Activity (Daoy): inactive; Activity (HCT-116): inactive

Which results are given for CC(=O)[C@]1(C)[C@H]2CC[C@H](C)C[C@@H]2[C@H](Cl)[C@@H](O)[C@@]1(C)O?
Activity (MCF7): inactive; Activity (A549): inactive; Activity (Splenocyte [1]): Non-Toxic; Activity (Daoy): inactive; Activity (HCT-116): inactive

Which Activity (MCF7) does the source give for C[C@@]1(O)CC[C@H]2[C@@H](C=C[C@@]3(C)OC(=O)C[C@H](O)[C@]23C)C1 here?
The Activity was “inactive”.

And the Activity (Splenocyte [2])?
Its Activity is “inactive”.

And the Activity (A549)?
Its Activity is “inactive”.

And the Activity (Splenocyte [1])?
Its Activity is “Non-Toxic”.

What about the Activity (Daoy) of the same compound?
Its Activity is “inactive”.

And the Activity (Splenocyte [3])?
Its Activity is “inactive”.

And the Activity (Splenocyte [4])?
Its Activity is “Active”.

What about the Activity (HCT-116) of the same compound?
Its Activity is “inactive”.

CC(=O)[C@@]1(C)C(C)=C[C@H](O)[C@H]2C[C@](C)(O)CC[C@@H]21 was tested. Which Activity (MCF7) did it give?
Its Activity is “inactive”.

What about the Activity (A549) of the same compound?
Its Activity is “inactive”.

And the Activity (Splenocyte [1])?
Its Activity is “Non-Toxic”.

What about the Activity (Daoy) of the same compound?
Its Activity is “inactive”.

What about the Activity (Splenocyte [4]) of the same compound?
Its Activity is “Active”.

What about the Activity (HCT-116) of the same compound?
The Activity was “inactive”.

C[C@H]1CC[C@H]2C(=C[C@@H](O)[C@@](C)(O)[C@]2(C)C(=O)CCO)C1 was tested. Which Activity (MCF7) did it give?
Its Activity is “inactive”.

What about the Activity (Splenocyte [2]) of the same compound?
Its Activity is “inactive”.

And the Activity (A549)?
Its Activity is “inactive”.

And the Activity (Splenocyte [1])?
The Activity was “Non-Toxic”.

And the Activity (Daoy)?
The Activity was “inactive”.

What about the Activity (Splenocyte [3]) of the same compound?
Its Activity is “inactive”.

And the Activity (HCT-116)?
The Activity was “inactive”.

Which Activity (MCF7) does the source give for C[C@H]1CC[C@H]2[C@H](C1)[C@H](Cl)[C@@H](O)[C@@](C)(O)[C@]2(C)C(=O)CCO here?
Its Activity is “inactive”.

What about the Activity (Splenocyte [2]) of the same compound?
The Activity was “inactive”.

And the Activity (A549)?
Its Activity is “inactive”.

What about the Activity (Splenocyte [1]) of the same compound?
The Activity was “Non-Toxic”.

And the Activity (Daoy)?
The Activity was “inactive”.

And the Activity (Splenocyte [3])?
The Activity was “inactive”.

What about the Activity (Splenocyte [4]) of the same compound?
Its Activity is “Active”.

And the Activity (HCT-116)?
Its Activity is “inactive”.

Which results are given for CC(=O)OCCC(=O)[C@]1(C)[C@H]2CC[C@H](C)C[C@@H]2C=C[C@@]1(C)O?
Activity (MCF7): inactive; Activity (Splenocyte [2]): inactive; Activity (A549): inactive; Activity (Splenocyte [1]): Non-Toxic; Activity (Daoy): inactive; Activity (Splenocyte [3]): inactive; Activity (Splenocyte [4]): Active; Activity (HCT-116): inactive

C[C@H]1CC[C@H]2[C@@H](C=C[C@@](C)(O)[C@]2(C)C(=O)CCO)C1 was tested. Which Activity (MCF7) did it give?
Its Activity is “inactive”.

And the Activity (Splenocyte [2])?
Its Activity is “Active”.

What about the Activity (A549) of the same compound?
The Activity was “inactive”.

What about the Activity (Splenocyte [1]) of the same compound?
Its Activity is “Non-Toxic”.

And the Activity (Daoy)?
The Activity was “inactive”.

What about the Activity (Splenocyte [3]) of the same compound?
The Activity was “Active”.

What about the Activity (HCT-116) of the same compound?
The Activity was “inactive”.

How did the Activity (MCF7) turn out when CC(=O)OCCC(=O)[C@]1(C)[C@H]2CC[C@H](C)C[C@@H]2[C@H](Cl)[C@@H](O)[C@@]1(C)O was run?
The Activity was “inactive”.

And the Activity (A549)?
Its Activity is “inactive”.

What about the Activity (Splenocyte [1]) of the same compound?
Its Activity is “Non-Toxic”.

And the Activity (Daoy)?
The Activity was “inactive”.

What about the Activity (HCT-116) of the same compound?
The Activity was “inactive”.

Which Activity (MCF7) does the source give for C[C@@]1(O)CC[C@H]2[C@@H](C=C[C@@]3(C)OC(=O)CC[C@]23C)C1 here?
The Activity was “inactive”.

What about the Activity (Splenocyte [2]) of the same compound?
The Activity was “inactive”.

And the Activity (A549)?
Its Activity is “inactive”.

And the Activity (Splenocyte [1])?
Its Activity is “Non-Toxic”.

What about the Activity (Daoy) of the same compound?
Its Activity is “inactive”.

What about the Activity (Splenocyte [3]) of the same compound?
The Activity was “inactive”.

And the Activity (HCT-116)?
Its Activity is “inactive”.

For C[C@@]1(O)CC[C@H]2[C@](O)(C1)[C@@H]1O[C@@H]1[C@@]1(C)OC(=O)CC[C@]21C, which Activity (MCF7) is on record?
The Activity was “inactive”.

And the Activity (Splenocyte [2])?
Its Activity is “Active”.

And the Activity (A549)?
The Activity was “inactive”.

What about the Activity (Splenocyte [1]) of the same compound?
The Activity was “Non-Toxic”.

What about the Activity (Daoy) of the same compound?
The Activity was “inactive”.

What about the Activity (Splenocyte [3]) of the same compound?
The Activity was “Active”.

And the Activity (HCT-116)?
The Activity was “inactive”.

How did the Activity (MCF7) turn out when C[C@H]1CC[C@H]2[C@@H](C=C[C@@](C)(O)[C@]2(C)C(=O)O)C1 was run?
The Activity was “inactive”.

What about the Activity (Splenocyte [2]) of the same compound?
Its Activity is “Active”.

What about the Activity (A549) of the same compound?
Its Activity is “inactive”.

What about the Activity (Splenocyte [1]) of the same compound?
Its Activity is “Non-Toxic”.

And the Activity (Daoy)?
Its Activity is “inactive”.

What about the Activity (Splenocyte [3]) of the same compound?
Its Activity is “Active”.

And the Activity (HCT-116)?
The Activity was “inactive”.

C[C@@]1(O)CC[C@H]2[C@@H](C=C[C@]3(C)OCC[C@H](O)[C@]23C)C1 was tested. Which Activity (MCF7) did it give?
The Activity was “inactive”.

And the Activity (Splenocyte [2])?
Its Activity is “inactive”.

And the Activity (A549)?
The Activity was “inactive”.

What about the Activity (Splenocyte [1]) of the same compound?
The Activity was “Non-Toxic”.

What about the Activity (Daoy) of the same compound?
Its Activity is “inactive”.

And the Activity (Splenocyte [3])?
Its Activity is “inactive”.

What about the Activity (HCT-116) of the same compound?
The Activity was “inactive”.

Which Activity (MCF7) does the source give for CC(=O)[C@]1(C)[C@H]2CC[C@@](C)(O)C[C@@H]2C=C[C@@]1(C)O here?
The Activity was “inactive”.

And the Activity (Splenocyte [2])?
The Activity was “inactive”.

What about the Activity (A549) of the same compound?
The Activity was “inactive”.

And the Activity (Splenocyte [1])?
Its Activity is “Non-Toxic”.

What about the Activity (Daoy) of the same compound?
Its Activity is “inactive”.

What about the Activity (Splenocyte [3]) of the same compound?
The Activity was “inactive”.

And the Activity (HCT-116)?
The Activity was “inactive”.

What does the source list for C[C@@]1(O)CC[C@H]2[C@H](C1)[C@@H]1O[C@@H]1[C@@]1(C)OC(=O)CC[C@]21C?
Activity (MCF7): inactive; Activity (A549): inactive; Activity (Splenocyte [1]): Non-Toxic; Activity (Daoy): inactive; Activity (HCT-116): inactive

Which results are given for CC(=O)OCCC(=O)[C@]1(C)[C@H]2CC[C@@](C)(O)C[C@@H]2C=C[C@@]1(C)O?
Activity (MCF7): inactive; Activity (A549): inactive; Activity (Splenocyte [1]): Non-Toxic; Activity (Daoy): inactive; Activity (HCT-116): inactive
